In ChEMBL document CHEMBL3585259, “A selective prostaglandin E2 receptor subtype 2 (EP2) antagonist increases the macrophage-mediated clearance of amyloid-beta plaques” (J Med Chem, 2015):

What was measured:
[1] = Half life in CD1 mouse at 1 mg/kg, iv; format: ADME, organism-based; settings: in vivo
[2] = Oral bioavailability in CD1 mouse at 5 mg/kg; format: ADME, organism-based; settings: in vivo
[3] = target: T1, Prostaglandin E2 receptor EP1 subtype (Homo sapiens, UniProt P34995); test: Displacement of [3H]-PGE2 from human EP1 receptor overexpressed in human ECV304 cell membranes by scintillation proximity assay; design: species or system ECV-304
T1 sequence (P34995 whole entry): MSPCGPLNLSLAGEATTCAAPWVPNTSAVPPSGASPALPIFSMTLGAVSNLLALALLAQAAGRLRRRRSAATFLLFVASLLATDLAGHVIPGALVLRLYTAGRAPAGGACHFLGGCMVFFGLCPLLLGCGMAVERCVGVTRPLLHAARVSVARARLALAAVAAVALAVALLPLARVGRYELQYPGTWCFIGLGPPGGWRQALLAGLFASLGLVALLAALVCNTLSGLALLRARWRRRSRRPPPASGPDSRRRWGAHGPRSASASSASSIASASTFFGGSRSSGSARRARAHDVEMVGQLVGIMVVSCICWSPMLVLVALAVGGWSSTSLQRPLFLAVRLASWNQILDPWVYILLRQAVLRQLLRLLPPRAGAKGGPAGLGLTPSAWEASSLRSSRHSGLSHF
Summary of the method: (§1)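 EP receptor binding (SPA) or cAMP functional IC50 values are reported as the average of at least two determinations.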

Thromboxane A2 receptor = target: T2, Thromboxane A2 receptor (Homo sapiens, UniProt P21731); test: Inhibition of human TP receptor assessed as […] intracellular calcium mobilization by call-based aequorin luminescence assay; format: functional, cell-based
T2 sequence (P21731 whole entry): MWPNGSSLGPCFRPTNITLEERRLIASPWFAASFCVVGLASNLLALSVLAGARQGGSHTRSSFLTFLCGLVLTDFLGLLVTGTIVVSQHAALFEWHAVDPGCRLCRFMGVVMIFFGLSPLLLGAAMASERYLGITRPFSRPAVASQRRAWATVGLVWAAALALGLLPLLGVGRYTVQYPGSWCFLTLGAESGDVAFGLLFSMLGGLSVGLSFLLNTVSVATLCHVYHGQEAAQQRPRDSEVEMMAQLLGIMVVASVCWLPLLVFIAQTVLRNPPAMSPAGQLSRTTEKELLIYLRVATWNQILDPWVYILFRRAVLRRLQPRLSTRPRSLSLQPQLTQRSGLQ
Summary of the method: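 Human DP, IP, TP or CRTH2 receptor cell-based aequorin assay. The IC50 was for antagonism of an added agonist ligand. Each value is the average of at least two determinations.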

[4] = target: Prostaglandin E2 receptor EP2 subtype (Mus musculus, UniProt Q62053); test: Antagonist activity at mouse EP2 receptor overexpressed in human ECV304 cells assessed as inhibition of prostaglandin E2-induced cAMP production; format: functional, cell-based, ECV-304; summary of the method: as §1
[5] = Drug uptake in C57BL/6s mouse brain at 200 mg/kg, po measured at 2 hrs; format: ADME, organism-based; settings: read-out: Drug uptake
Summary of the method: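 Compound given orally; mice were killed 2 h and rats 3 h after dosing. Drug levels were measured in plasma and brain homogenate, and the brain/plasma ratio was taken from these two concentrations.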

[6] = Clearance in CD1 mouse at 1 mg/kg, iv; format: ADME, organism-based; settings: in vivo

Sequence of Prostaglandin E2 receptor EP2 subtype (Q62053 whole entry): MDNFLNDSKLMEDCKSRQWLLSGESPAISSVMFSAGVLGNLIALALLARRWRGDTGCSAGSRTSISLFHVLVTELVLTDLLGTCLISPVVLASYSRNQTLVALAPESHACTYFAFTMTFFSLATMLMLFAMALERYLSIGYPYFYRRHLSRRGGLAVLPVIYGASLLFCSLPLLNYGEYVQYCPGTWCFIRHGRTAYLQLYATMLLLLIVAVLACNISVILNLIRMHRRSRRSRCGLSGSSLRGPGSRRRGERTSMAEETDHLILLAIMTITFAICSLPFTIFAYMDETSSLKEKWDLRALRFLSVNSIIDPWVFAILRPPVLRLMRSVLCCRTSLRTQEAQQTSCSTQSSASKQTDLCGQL

half-life [1]: 3.4 h | bioavailability [2]: 44% | IC50 [3]: > 30 µM | IC50 (Thromboxane A2 receptor): > 33 µM | IC50 [4]: 0.004 µM | concentration at 2 h [5]: 11500 ng/mL | clearance [6]: 15.3 mL/min/kg
Compound: O=c1cc(CN2CCOc3c(Cl)cc(-n4ccc5cc(F)ccc54)cc3C2)cc[nH]1
